We go through 6 compounds from ChEMBL document CHEMBL1134320, “Structure of protein tyrosine phosphatase 1B in complex with inhibitors bearing two phosphotyrosine mimetics” (J Med Chem, 2001).

Experiment [1] has as its target T1, Tyrosine-protein phosphatase non-receptor type 1 (Homo sapiens, UniProt P18031).
T1 sequence (P18031 whole entry): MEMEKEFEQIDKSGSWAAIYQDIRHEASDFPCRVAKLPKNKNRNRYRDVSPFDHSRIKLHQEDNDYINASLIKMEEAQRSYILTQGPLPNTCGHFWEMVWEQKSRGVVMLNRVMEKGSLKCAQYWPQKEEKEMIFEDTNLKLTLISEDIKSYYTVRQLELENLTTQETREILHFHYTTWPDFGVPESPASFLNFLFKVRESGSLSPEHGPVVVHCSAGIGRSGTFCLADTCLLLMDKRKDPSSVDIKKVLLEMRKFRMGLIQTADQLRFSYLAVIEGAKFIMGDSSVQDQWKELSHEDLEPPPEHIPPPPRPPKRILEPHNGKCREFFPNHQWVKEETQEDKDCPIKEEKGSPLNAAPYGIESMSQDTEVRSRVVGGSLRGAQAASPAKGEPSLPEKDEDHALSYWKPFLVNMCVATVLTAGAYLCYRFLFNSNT
Nature of the experiment: Binding affinity towards the binding site in PTP1B enzyme.

The target of experiment [2] is Tyrosine-protein phosphatase non-receptor type 6 (Homo sapiens, UniProt P29350). Kind of experiment: Inhibitory activity against Protein tyrosine phosphatase SHP-1. In outline:
(§1)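 Phosphatase activity was read with 3,6-fluorescein diphosphate (FDP) as substrate, at roughly the KM concentration for each enzyme. IC50 came from 10 inhibitor concentrations fitted to a four-parameter equation, with errors under 10%. Constructs: flag-PTP1B (1–320); flag-CD45 intracellular domain; GST-PTPβ, GST-SHP1 and GST-SHP2; human recombinant TCPTP from E. coli; flag-CDC25a from baculovirus-infected Sf9 cells.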

Experiment [3] addresses T2, Tyrosine-protein phosphatase non-receptor type 2 (Homo sapiens, UniProt P17706).
T2 sequence (P17706 whole entry): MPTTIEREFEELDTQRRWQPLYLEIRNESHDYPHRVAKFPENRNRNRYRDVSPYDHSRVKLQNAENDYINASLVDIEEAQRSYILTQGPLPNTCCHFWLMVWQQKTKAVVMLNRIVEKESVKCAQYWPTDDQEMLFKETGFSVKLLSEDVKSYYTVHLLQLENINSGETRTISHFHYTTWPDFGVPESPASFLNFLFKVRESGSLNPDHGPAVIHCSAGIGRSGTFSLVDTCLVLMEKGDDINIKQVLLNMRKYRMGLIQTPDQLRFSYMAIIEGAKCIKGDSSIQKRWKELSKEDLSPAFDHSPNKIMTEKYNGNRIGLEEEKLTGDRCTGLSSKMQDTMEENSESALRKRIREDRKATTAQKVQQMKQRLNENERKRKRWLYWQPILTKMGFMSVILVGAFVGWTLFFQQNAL
Kind of experiment: Inhibitory activity against Protein tyrosine phosphatase TCPTP. In outline: as §1

The target in experiment [4] is T1, Tyrosine-protein phosphatase non-receptor type 1. Nature of the experiment: Binding affinity towards the site of PTP1B enzyme.
Experiment [5] shares this target. Nature of the experiment: Inhibitory activity against Protein tyrosine phosphatase 1B (PTP1B). A digest of the protocol: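 Phosphatase activity was read with 3,6-fluorescein diphosphate (FDP) as substrate, at roughly the KM concentration for each enzyme. Constructs: flag-PTP1B (1–320); flag-CD45 intracellular domain; GST-PTPβ, GST-SHP1 and GST-SHP2; human recombinant TCPTP from E. coli; flag-CDC25a from baculovirus-infected Sf9 cells.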

In experiment [6] the target is T3, Tyrosine-protein phosphatase non-receptor type 11 (Homo sapiens, UniProt Q06124).
T3 sequence (Q06124 whole entry): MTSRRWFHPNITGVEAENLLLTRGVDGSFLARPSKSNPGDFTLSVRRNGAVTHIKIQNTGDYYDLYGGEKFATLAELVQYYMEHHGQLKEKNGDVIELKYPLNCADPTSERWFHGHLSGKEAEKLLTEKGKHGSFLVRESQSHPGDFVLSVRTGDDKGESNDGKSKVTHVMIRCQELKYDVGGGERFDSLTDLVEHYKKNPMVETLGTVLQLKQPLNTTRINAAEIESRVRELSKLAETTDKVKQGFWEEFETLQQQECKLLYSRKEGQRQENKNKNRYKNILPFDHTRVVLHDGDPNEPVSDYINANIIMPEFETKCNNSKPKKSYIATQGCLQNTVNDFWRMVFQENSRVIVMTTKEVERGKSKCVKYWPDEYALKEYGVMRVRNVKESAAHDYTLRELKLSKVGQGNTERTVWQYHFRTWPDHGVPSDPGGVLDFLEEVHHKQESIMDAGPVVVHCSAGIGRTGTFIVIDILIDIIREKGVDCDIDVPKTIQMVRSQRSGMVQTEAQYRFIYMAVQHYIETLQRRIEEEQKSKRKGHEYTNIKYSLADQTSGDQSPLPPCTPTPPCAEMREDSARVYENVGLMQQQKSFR
Kind of experiment: Inhibitory activity against Protein tyrosine phosphatase SHP-2. In outline: as §1

The target in experiment [7] is Receptor-type tyrosine-protein phosphatase beta (Homo sapiens, UniProt P23467). Nature of the experiment: Inhibitory activity against Protein tyrosine phosphatase PTPbeta. A digest of the protocol:
as §1

Experiment [8] has as its target T4, Receptor-type tyrosine-protein phosphatase C (Homo sapiens, UniProt P08575).
T4 sequence (P08575 whole entry): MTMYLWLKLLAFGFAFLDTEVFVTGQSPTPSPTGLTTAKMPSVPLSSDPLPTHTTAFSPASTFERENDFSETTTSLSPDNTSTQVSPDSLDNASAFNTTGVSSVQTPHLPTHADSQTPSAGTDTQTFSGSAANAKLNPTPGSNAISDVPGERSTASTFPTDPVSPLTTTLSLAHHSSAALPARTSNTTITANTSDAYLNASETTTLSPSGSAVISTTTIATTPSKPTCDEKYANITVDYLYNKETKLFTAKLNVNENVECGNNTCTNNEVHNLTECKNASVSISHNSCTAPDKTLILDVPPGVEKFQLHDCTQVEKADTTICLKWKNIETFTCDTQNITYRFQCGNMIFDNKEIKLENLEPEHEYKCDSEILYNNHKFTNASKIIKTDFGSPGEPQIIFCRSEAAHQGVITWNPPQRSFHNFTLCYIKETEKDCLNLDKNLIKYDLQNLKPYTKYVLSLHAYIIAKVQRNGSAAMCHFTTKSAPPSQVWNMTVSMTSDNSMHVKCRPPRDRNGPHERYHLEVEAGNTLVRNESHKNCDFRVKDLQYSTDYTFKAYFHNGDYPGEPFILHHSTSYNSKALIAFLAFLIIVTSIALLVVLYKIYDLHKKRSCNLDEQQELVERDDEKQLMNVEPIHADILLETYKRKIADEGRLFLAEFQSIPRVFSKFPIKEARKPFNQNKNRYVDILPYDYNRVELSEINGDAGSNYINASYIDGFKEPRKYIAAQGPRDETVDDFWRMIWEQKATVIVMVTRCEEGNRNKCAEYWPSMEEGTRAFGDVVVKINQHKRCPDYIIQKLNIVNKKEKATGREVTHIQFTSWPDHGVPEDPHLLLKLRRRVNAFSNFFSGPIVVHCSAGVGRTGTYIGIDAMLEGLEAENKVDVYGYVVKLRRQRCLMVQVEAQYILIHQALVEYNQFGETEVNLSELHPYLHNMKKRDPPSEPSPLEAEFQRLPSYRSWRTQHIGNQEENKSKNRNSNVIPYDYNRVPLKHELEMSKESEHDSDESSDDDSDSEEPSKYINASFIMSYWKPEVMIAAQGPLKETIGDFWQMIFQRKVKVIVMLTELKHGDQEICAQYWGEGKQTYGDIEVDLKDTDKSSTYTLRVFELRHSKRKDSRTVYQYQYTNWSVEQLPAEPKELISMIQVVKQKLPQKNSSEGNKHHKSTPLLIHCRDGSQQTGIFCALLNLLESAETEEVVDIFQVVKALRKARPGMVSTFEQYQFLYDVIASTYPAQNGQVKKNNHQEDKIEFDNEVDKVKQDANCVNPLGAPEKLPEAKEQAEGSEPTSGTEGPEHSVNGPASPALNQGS
Kind of experiment: Inhibitory activity against Protein tyrosine phosphatase CD45. A digest of the protocol:
as §1

Experiment [9] addresses T5, M-phase inducer phosphatase 1 (Homo sapiens, UniProt P30304).
T5 sequence (P30304 whole entry): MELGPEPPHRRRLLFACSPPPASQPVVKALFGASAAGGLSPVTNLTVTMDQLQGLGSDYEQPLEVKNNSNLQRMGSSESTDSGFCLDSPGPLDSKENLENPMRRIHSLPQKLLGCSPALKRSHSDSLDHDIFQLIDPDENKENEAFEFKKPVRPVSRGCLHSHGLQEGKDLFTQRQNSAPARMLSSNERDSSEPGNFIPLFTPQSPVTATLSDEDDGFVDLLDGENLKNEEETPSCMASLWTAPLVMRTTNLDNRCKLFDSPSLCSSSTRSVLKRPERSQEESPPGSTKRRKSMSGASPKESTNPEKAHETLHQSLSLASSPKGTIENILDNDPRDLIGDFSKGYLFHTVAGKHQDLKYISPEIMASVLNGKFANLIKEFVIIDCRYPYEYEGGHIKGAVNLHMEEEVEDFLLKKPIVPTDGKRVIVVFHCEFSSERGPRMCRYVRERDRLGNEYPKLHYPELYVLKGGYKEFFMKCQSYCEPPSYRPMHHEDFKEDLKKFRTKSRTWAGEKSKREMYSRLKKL
Nature of the experiment: Inhibitory activity against Protein tyrosine phosphatase cell division cycle 25A. In outline: as §1

The target in experiment [10] is T6, Tyrosine-protein phosphatase non-receptor type 4 (Homo sapiens, UniProt P29074).
T6 sequence (P29074 whole entry): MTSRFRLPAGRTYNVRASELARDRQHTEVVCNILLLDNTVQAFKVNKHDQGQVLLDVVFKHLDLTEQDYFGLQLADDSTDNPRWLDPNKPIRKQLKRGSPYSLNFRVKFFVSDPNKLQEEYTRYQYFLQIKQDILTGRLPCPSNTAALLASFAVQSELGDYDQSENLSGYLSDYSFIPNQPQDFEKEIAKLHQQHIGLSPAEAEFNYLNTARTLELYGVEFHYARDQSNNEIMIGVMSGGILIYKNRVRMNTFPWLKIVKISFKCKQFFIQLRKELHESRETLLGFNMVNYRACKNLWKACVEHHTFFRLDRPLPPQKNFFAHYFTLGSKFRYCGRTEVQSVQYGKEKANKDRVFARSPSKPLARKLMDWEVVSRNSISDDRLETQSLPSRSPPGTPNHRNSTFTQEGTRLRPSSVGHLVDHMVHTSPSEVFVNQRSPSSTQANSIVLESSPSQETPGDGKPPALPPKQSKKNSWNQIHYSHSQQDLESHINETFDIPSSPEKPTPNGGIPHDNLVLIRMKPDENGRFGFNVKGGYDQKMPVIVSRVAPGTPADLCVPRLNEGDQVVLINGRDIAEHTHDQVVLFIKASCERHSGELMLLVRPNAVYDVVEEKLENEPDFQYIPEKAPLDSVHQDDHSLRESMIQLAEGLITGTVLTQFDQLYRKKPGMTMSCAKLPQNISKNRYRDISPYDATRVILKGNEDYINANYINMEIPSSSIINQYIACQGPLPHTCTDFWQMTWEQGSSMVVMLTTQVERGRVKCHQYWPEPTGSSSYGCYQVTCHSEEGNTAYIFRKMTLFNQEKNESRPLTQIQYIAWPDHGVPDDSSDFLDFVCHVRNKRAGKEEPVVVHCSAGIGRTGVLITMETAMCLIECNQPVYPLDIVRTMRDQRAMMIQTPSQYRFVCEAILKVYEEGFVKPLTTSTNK
Kind of experiment: Inhibitory activity against Protein tyrosine phosphatase PTPmeg-1.

Chain of Tyrosine-protein phosphatase non-receptor type 6 (P29350 whole entry, the tested form may be a part): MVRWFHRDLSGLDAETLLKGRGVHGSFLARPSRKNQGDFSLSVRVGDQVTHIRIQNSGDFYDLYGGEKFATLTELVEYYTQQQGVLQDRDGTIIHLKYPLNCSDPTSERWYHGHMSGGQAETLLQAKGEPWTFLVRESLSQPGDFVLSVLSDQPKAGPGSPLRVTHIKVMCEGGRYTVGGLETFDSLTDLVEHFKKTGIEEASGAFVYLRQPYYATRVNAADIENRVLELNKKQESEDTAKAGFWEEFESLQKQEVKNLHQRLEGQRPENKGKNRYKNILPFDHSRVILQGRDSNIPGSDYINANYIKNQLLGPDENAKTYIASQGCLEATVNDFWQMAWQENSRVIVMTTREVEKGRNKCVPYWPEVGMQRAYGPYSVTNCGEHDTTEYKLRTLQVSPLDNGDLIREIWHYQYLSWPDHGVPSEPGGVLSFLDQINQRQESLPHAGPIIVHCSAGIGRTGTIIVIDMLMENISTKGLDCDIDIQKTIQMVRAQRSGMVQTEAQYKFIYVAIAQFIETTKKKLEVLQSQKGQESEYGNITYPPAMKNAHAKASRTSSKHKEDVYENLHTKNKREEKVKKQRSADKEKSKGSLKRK
Chain of Receptor-type tyrosine-protein phosphatase beta (P23467 whole entry): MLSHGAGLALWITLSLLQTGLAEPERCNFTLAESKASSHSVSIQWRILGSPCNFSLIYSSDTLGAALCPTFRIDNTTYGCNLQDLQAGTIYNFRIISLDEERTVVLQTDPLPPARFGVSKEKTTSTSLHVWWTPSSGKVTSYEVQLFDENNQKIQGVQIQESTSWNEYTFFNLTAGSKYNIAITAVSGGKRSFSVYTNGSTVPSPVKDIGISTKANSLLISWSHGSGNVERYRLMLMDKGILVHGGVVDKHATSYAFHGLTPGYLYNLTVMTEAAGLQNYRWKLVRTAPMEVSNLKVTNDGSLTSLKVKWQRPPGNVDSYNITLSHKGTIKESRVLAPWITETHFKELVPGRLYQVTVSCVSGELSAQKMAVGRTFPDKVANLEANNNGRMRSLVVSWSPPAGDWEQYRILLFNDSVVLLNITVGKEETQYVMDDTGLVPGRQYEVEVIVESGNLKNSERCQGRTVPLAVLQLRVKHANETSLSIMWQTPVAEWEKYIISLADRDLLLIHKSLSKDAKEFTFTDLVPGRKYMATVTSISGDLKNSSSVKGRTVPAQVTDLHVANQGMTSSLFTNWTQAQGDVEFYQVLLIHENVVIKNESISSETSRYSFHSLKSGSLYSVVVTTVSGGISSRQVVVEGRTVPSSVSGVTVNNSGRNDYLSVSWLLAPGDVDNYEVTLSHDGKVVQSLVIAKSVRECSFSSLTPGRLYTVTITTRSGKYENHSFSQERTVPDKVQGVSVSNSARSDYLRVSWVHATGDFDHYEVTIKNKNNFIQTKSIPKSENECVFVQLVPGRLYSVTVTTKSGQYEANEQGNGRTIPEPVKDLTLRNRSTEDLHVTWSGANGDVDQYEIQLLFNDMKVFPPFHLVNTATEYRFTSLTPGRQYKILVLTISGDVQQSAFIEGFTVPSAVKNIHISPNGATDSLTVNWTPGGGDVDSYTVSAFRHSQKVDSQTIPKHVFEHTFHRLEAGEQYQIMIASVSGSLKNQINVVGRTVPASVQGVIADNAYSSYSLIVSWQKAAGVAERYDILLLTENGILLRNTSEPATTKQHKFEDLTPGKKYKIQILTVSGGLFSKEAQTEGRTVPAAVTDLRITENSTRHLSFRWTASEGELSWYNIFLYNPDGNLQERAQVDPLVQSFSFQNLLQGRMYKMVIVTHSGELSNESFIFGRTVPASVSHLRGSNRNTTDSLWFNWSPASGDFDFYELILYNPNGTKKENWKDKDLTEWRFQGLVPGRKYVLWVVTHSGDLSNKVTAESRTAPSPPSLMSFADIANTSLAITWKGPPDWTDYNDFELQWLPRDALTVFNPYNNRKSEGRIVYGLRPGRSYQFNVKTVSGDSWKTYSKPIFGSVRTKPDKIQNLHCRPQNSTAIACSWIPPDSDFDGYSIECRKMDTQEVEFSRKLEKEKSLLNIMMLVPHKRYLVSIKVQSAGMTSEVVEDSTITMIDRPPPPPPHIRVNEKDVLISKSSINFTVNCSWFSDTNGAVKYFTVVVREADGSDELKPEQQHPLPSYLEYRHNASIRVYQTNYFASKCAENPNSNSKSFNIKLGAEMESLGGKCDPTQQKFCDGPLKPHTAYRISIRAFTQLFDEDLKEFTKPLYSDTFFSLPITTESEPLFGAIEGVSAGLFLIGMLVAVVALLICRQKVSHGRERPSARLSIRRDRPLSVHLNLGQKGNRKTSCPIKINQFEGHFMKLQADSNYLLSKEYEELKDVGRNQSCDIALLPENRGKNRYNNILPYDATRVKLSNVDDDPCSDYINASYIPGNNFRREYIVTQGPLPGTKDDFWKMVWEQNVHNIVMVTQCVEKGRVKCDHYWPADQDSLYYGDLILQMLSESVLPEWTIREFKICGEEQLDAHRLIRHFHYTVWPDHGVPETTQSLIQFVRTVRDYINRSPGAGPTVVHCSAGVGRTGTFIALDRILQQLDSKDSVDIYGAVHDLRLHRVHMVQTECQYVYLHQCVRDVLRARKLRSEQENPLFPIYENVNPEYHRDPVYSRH

For orientation: Ki means a measure of affinity in units of concentration, obtained from inhibition or displacement. On to `O=C(CCc1ccc(C(F)(F)P(=O)(O)O)cc1)Nc1cc(NC(=O)CCc2ccc(C(F)(F)P(=O)(O)O)cc2)cc(C(=O)NCc2ccc(C(=O)O)cc2)c1`, for which, in experiment [1], the Ki was 0.93 µM.
The IC50 is the concentration needed to halve the response being measured. Read a high IC50 as weaker potency in that assay. With `O=P(O)(O)C(F)(F)c1ccc(CCCCc2ccc(C(F)(F)P(=O)(O)O)cc2)cc1`, the IC50 in [2] was determined as 31 µM; in experiment [3] it was 6.4 µM; in experiment [5], 4.4 µM; in experiment [6] it was 91 µM; in experiment [7] it was 342 µM; in experiment [8], 198 µM. Affinity in experiment [4] was put at a Ki of 1.5 µM.
For the compound `O=P(O)(O)C(F)(F)c1ccc(COc2cccc(OCc3ccc(C(F)(F)P(=O)(O)O)cc3)c2)cc1`, the IC50 in experiment [2] was 16 µM; in experiment [3], 7.9 µM; in experiment [5] it was 5.3 µM; in experiment [6] it was 32 µM; in experiment [7], 77 µM; in experiment [9] it was 163 µM. Further, the IC50 in [8] was 108 µM.
As for `O=P(O)(O)C(F)(F)c1ccc(COc2ccc(OCc3ccc(C(F)(F)P(=O)(O)O)cc3)cc2)cc1`, the IC50 in [2] amounted to 6.3 µM; in [3], 4.6 µM; in experiment [5], 4.2 µM; in [10], 146 µM; in [6] it was 16 µM; in [7] it was 15 µM. In addition, the IC50 in [9] came out at 30 µM; in experiment [8], 14 µM.
Take `O=P(O)(O)C(F)(F)c1ccc(COc2ccccc2OCc2ccc(C(F)(F)P(=O)(O)O)cc2)cc1`: the IC50 is 15 µM in experiment [2]; 3.2 µM in [3]; 1.7 µM in [5]; 60 µM in experiment [6]; 77 µM in [7]; 163 µM in experiment [9]. In experiment [8], this compound registered an IC50 of 42 µM.
With `O=P(O)(O)C(F)(F)c1ccc(COCCOCc2ccc(C(F)(F)P(=O)(O)O)cc2)cc1`, the IC50 in experiment [2] amounted to 61 µM; in experiment [3] it was 6.1 µM; in [5], 3.9 µM; in experiment [6], 152 µM; in [7], 300 µM; in experiment [8], 236 µM.
